Screening data from PubChem.
PREPL inhibitor = inhibitors of human prolyl oligopeptidase-like enzyme PREPL. Q4J6C6. recombinant PREPL, fluorescence polarization activity-based probe. inhibition, % at 5.96 µM. 0.68% of 320,000 active. AID 2751; in the data active = inhibition above about 43%
Target sequence (Q4J6C6 whole entry, looked up): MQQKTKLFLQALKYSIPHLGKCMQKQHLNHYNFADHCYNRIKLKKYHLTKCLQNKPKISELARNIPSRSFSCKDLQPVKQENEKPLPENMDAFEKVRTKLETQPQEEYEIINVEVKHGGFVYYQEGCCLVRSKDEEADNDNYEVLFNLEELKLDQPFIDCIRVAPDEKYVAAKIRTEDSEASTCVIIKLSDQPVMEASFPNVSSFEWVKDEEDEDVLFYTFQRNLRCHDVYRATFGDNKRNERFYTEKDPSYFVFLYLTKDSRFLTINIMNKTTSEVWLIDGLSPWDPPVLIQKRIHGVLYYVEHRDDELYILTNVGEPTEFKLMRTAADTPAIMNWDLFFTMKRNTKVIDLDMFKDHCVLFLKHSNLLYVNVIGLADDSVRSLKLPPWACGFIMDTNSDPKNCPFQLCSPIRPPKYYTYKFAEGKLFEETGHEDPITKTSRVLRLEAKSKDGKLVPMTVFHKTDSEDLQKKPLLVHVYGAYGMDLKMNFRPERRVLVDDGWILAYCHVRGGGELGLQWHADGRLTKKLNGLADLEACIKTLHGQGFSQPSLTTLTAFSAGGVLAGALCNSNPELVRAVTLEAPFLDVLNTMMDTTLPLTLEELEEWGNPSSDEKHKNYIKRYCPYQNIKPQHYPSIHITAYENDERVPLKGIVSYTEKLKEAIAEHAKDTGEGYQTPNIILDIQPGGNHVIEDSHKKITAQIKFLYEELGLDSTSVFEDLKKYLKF
Beta apoptosis = blocks beta cell apoptosis | INS-1E cytokine-induced death, ATP luminescence, 48 h; percent of positive-control rescue, neutral wells zero | protection from apoptosis, % (concentration not given with the values) | 0.8% of 300,000 active;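 active = Every replicate reaches about 75%, or at least half do and their mean reaches it too, limit read from the data; inconclusive = At least half of replicates reach the limit but their mean does not; inactive = Under half of replicates reach the limit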;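 note: higher means more ATP so stronger rescue from cytokine killing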
CHOP inhibitor = CHOP inhibition in unfolded protein response; CHO-K1 CHOP-promoter luciferase, tunicamycin-induced, 15-18 h; inhibition, % at 10 µM; 3.8% of 220,000 active; AID 2732;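 active = compounds that reduced the stress-induced luciferase reporter signal by more than about 70% of percent inhibition, limit read from the data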
T cruzi inh = blocks replication of Trypanosoma cruzi; T. cruzi beta-gal in NIH3T3, luminescence, 90 h; inhibition, % (test concentration not listed); 1.4% of 300,000 active; AID 1885;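 active = mean inhibition across valid replicates above about 55%, limit read from the data; inconclusive = mean below that limit but half or more replicates reach it; inactive = mean below it, under half of replicates reach it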;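 note: signal also drops with host cell toxicity which is not excluded here; higher percent means less beta-gal luminescence so fewer parasites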
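Assay system: NIH/3T3 fibroblasts plus reporter T. cruzi. Amount: NIH/3T3 cells, 5,000 per well. Buffer or medium: DMEM, 2% fetal bovine serum. Doses: compound pinned at 50 nL/well, DMSO. Schedule: ≥90 h infection period, 3 h prior cell attachment. Signal: luminescent β-galactosidase signal after 60 min lysis. Read-out: parasite load inhibition, %.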
CSC inhib = cancer stem cell inhibition; inhibition, % at 7.5 µM; cancer stem cell-like cells viability, luminescence; 1.1% of 300,000 active; in the data active = inhibition above about 75%; inconclusive = no clear call, values can overlap the other calls; tested in HMLE shEcad cells
GRIN3A LBD mod = modulators (binders) of human NR3A ligand-binding domain. NR3A LBD differential scanning fluorimetry, Tm shift; 0% = protein alone, 100% = glycine-bound protein. Tm shift relative to glycine control, % at 25 µM. 2.5% of 340,000 active. AID 1259313;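 active = melting temperature shift of at least 10% of the positive control shift, at one fixed dose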
Large screens that a line does not name were inactive; ! = a repeat was not active. Compounds with a hit are over-represented: about 6.7% of the library has one in this group of screens.

COCCNC(=O)C(=O)N/N=C(\C)CC(=O)Nc1cccc(C(F)(F)F)c1	none
COc1ccc(-n2nc3c(N4CCC(C(=O)NCc5ccccc5C)CC4)nnc(C)c3c2C)cc1	none (no result: CHOP inhibitor)
O=C(CCCN1C(=O)/C(=C/c2ccccc2)SC1=S)Nc1cccc(O)c1	GRIN3A LBD mod 12 (no result: CSC inhib)
COc1ccccc1NS(=O)(=O)c1cc(NC(=O)Nc2cccc(C)c2)ccc1N1CCCCC1	T cruzi inh 60, GRIN3A LBD mod 24
COc1ccc(C(=O)Nc2nc(C)c3cc4c(cc3n2)OCO4)cc1	CHOP inhibitor 72.4
Cc1nc(N2CCN(C(=O)c3ccco3)CC2)c2c3c(sc2n1)CC(C)CC3 (centres undefined)	Beta apoptosis 80.4
C=CCNc1sc(C(=O)c2ccccc2)c(N)c1-c1nc2ccccc2s1	CHOP inhibitor 81.8
CC(C)NS(=O)(=O)c1ccc(OCC(=O)N2CCN(c3ccccc3)CC2)cc1	none
COC(=O)c1cnc(SCC(=O)c2ccccc2)n1C	none (no result: CHOP inhibitor)
COc1ccccc1-c1nnc(Sc2nc([N+](=O)[O-])nn2C)o1	T cruzi inh 58
Cc1nnc(N/N=C/c2cc([N+](=O)[O-])c(N3CCC(C)CC3)cc2N2CCC(C)CC2)n1N	Beta apoptosis 115.2
Cc1ccc(N=Cc2c(C)[nH]n(-c3nc4ccccc4[nH]3)c2=O)cc1	Beta apoptosis 92, CSC inhib 95
COc1ccc(C2NC(=O)N(CCCC(=O)O)C(C)=C2C(=O)OCc2ccccc2)cc1 (centres undefined)	none (no result: CHOP inhibitor, GRIN3A LBD mod)
Cc1ccc(Cn2nnc3c(=O)[nH]c(C4CCN(S(=O)(=O)c5ccc(F)cc5)CC4)nc32)cc1	CHOP inhibitor 84
COc1cc(NC(=S)NCCc2c[nH]c3ccccc23)c(OC)cc1Cl	GRIN3A LBD mod 36.0
NS(=O)(=O)c1ccc(NC(=O)COC(=O)CNC(=O)C23CC4CC(CC(C4)C2)C3)cc1	none
Cc1cc(NC(=O)CCN2C(=O)C3C4C=CC(C4)C3C2=O)ccc1Br (centres undefined)	none
O=[N+]([O-])c1ccc(N2CCN(c3ccc(F)cc3)CC2)cc1	none (no result: Beta apoptosis, CHOP inhibitor, CSC inhib)
CC(C)c1ccc(CN2CC(C(=O)Nc3ccccc3)CC2=O)cc1 (centres undefined)	GRIN3A LBD mod 14.8
O=C(Nc1ccc(NC(=O)c2sc3ccccc3c2Cl)cc1)c1ccco1	GRIN3A LBD mod 29
COc1ccc(NC(=O)CS(=O)(=O)Cc2nc(-c3ccc(C)cc3)oc2C)cc1	none (no result: CHOP inhibitor)
C1=CCC(CN2CCNCC2)CC1 (centres undefined)	none
CCCCCCSc1ccc([C@@H]2[C@@H]3C(=O)N(C)C(=O)[C@@H]3[C@]3(C(=O)OC)CCCCN23)cc1	none (no result: CHOP inhibitor, T cruzi inh, CSC inhib)
COc1ccc(/C=C2\SC(=S)N(CCC(=O)Nc3cccc(C(=O)O)c3)C2=O)cc1	none (no result: Beta apoptosis, CHOP inhibitor)
COc1cc2c(cc1NC(=O)Nc1ccc(F)cc1)oc1ccccc12	T cruzi inh 60, GRIN3A LBD mod 186
Nc1ccn(C2OC(COC(=O)C34CC5CC(CC(C5)C3)C4)C(O)C2O)c(=O)n1 (centres undefined)	none (no result: PREPL inhibitor, Beta apoptosis, CHOP inhibitor, T cruzi inh, CSC inhib)
Cc1ccc(C(=O)CCS(=O)(=O)c2ccc(Br)cc2)cc1	none (no result: CHOP inhibitor)
CCNc1sc(C(=O)c2cccs2)c(N)c1-c1nc2ccccc2s1	CHOP inhibitor 78.2, GRIN3A LBD mod 21.2
CC(C(=O)Nc1ccc(C(N)=O)cc1)N1C(=O)c2ccccc2S1(=O)=O (centres undefined)	none (no result: Beta apoptosis, CHOP inhibitor)
O=C(c1cc([N+](=O)[O-])cc([N+](=O)[O-])c1)N1CCCc2ccccc21	T cruzi inh 73
COc1cccc(-c2nc(-c3ccc(C(=O)O)cc3)no2)c1	none (no result: CHOP inhibitor)
N#CC1=C(N)Oc2c(oc(CO)cc2=O)C1c1ccsc1 (centres undefined)	none
O=[N+]([O-])c1cccc(N/N=C/c2ccc(N3CCOCC3)cc2)c1	GRIN3A LBD mod 22 (no result: CHOP inhibitor)
O=C(C1CCC(=O)N(C2CCCC2)C1)N1CCC(Oc2cccc(F)c2)CC1 (centres undefined)	GRIN3A LBD mod 17.9 (no result: CHOP inhibitor)
Cc1nc2c(o1)CCc1ccccc1C2N1CCN(C)CC1 (centres undefined)	GRIN3A LBD mod 13!
CSc1cc(C)n(-c2ccccc2)c(=S)c1C(C)=O	GRIN3A LBD mod 12
COC(=O)C1OCOC2C(C(=O)OC)OCOC12 (centres undefined)	none (no result: PREPL inhibitor, Beta apoptosis, CHOP inhibitor, T cruzi inh, CSC inhib)
Cc1ccc(Nc2ccc([N+](=O)[O-])cn2)cc1Cl	GRIN3A LBD mod 14 (no result: PREPL inhibitor, CHOP inhibitor)
Nc1ccc(C2=Nc3cccc4cccc(c34)N2)cc1	none (no result: PREPL inhibitor, Beta apoptosis, CSC inhib)
